# Compound activity as filed in PubChem BioAssay.
# Compounds with a hit are over-represented: about 3% of the library has one in this group of screens.
# M4 ag: CHRM4 agonism in calcium assay; P08173; actives 0.14% (n = 360,000); CHO-K1 hM4/Gqi5, Fluo-8 calcium fluorescence; vehicle 0%, full acetylcholine response 100%; activation, % at 3 µM;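 active = activation above the run mean over all test wells plus 3 SD, cut at about 32% in these data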;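 note: peak over basal fluorescence ratio per well then scaled between controls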
# Target sequence (P08173 whole entry, looked up): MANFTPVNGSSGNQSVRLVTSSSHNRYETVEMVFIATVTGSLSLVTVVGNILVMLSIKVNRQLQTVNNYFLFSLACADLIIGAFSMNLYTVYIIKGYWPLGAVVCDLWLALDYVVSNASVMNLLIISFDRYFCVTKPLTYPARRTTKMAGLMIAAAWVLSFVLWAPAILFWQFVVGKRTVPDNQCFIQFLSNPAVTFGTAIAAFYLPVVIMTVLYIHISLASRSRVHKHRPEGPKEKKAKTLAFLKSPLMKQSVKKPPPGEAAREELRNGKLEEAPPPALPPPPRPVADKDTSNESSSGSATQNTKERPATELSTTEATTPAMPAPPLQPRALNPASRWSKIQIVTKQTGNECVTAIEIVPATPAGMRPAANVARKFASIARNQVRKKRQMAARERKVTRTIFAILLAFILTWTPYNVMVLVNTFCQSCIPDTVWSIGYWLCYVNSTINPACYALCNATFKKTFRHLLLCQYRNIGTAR
# CHRM4 PAM: positive allosteric modulators of human muscarinic M4 receptor; P08173; CHO-K1 hM4/Gqi5, Fluo-8 calcium fluorescence, ACh EC20; 0% = ACh EC20, 100% = maximal ACh; activation, % at 3 µM; actives 0.4% (n = 360,000);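 active = activation above its plate's cutoff, the mean activation of sample wells plus 3 SD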
# TAAR1 antag: human TAAR1 antagonism; Q96RJ0; CHO RD-HGA16 TAAR1, Fluo-8 calcium fluorescence, antagonist; inhibition, % at 3 µM; actives 1.5% (n = 360,000);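 active = inhibition above a per-plate cutoff, the mean inhibition of test compounds on that plate plus 3 SD, cut at about 49% in these data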
#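 System: CHO RD-HGA16 cells bearing hTAAR1. Reagent: EC80 β-phenethylamine stimulus. Schedule: seeding 17-24 h prior, 75-min 37 °C, 30-min RT dye loading. Signal: Fluo-8 intracellular calcium dye fluorescence, real-time kinetic reads. Read-out: % inhibition from peak post-agonist over basal fluorescence ratio. Benchmarks: vehicle wells and EC80 agonist wells. Replicates: n of 1.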
# TAAR1 ag: human TAAR1 agonism; Q96RJ0; CHO RD-HGA16 TAAR1, Fluo-8 calcium fluorescence; vehicle wells 0%, saturating PEA agonist 100%; activation, % at 3 µM; actives 0.99% (n = 360,000); AID 624467;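 active = activation above the mean activation of all test compounds in the run plus 3 SD, cut at about 38% in these data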
#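 Benchmarks: low control DMSO, high control PEA (EC100); System: CHO RD-HGA16 cells carrying human TAAR1 plus Gα16; Detection: Fluo-8 fluorescence, 5 s baseline then 140 s kinetic read; Schedule: 17-24 h plating, Fluo-8 75 min 37 °C, 30 min RT; Read-out basis: % activation from peak over basal fluorescence ratio, DMSO-to-PEA scaled.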
# CHRM4 antagonist: CHRM4 antagonism in calcium assay; P08173; CHO-hM4 cells, ACh EC80, Fluo-8 calcium fluorescence; inhibition, % at 3 µM; actives 0.73% (n = 360,000); AID 624125;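 active = inhibition above its plate's cutoff, the mean inhibition of sample wells plus 3 SD, cut at about 27% in these data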
# Hits are given with their value; - = inactive; . = no result shown.
SMILES,M4 ag,CHRM4 PAM,TAAR1 antag,TAAR1 ag,CHRM4 antagonist
CCn1c(SCCN2CCCCC2)nnc1-c1ccc(S(=O)(=O)N2CCOCC2)cc1,-,-,-,-,33
Cc1ccc(C)c(S(=O)(=O)N2CCC(c3nc4c(nnn4Cc4ccc5c(c4)OCCO5)c(=O)[nH]3)CC2)c1,-,-,-,-,42
Cc1ccc(-c2cc(C(=O)N3CCOCC3)c3ccccc3n2)cc1,-,-,-,-,-
COc1ccc(/C=N/Nc2cn[nH]c(=O)c2Cl)cc1,-,-,-,41,-
O=c1c2ccccc2sn1-c1nccs1,-,-,-,46.6,-
COc1ccc(NC(=O)Nc2ccccc2OC)cc1,-,-,-,-,-
Cc1ccc(-c2nn(-c3ccccc3)cc2/C=C/C(=O)Nc2nccs2)cc1,-,-,-,40.4,-
CCCNC(=O)c1cc(C2CCCCN2C(=O)c2ccc(OC)cc2)on1 (configuration not stated),-,-,-,-,-
COc1cc(C(=O)Nc2cccc(NC(=O)c3ccccc3)c2)cc(OC)c1OC,-,-,-,-,-
O=C(NCCNC(=O)c1ccc(Cl)cc1Cl)c1ccco1,-,16.4,-,-,-
Cc1csc(C(=O)O)c1-c1c(C)csc1C(=O)O,-,22.9,-,-,-
COc1ccccc1CCN1CCCC(CN(C)CC(C)(C)CO)C1 (configuration not stated),-,-,-,-,30
Cc1ccccc1C(=O)Nc1ccc(-c2nc3ccc(C(=O)c4ccccc4)cc3[nH]2)cc1,-,-,102.7,-,36.1
COc1cc2nc(N(CCCN(C)C)C(=O)c3ccc(S(=O)(=O)N4CCc5ccccc54)cc3)sc2cc1OC,-,-,-,39.9,-
Cc1onc(-c2c(Cl)cccc2Cl)c1C(=O)N1CCc2ccccc2C1,-,-,-,-,32
CCC(c1nnnn1Cc1ccc(F)cc1)N1CCN(C)CC1 (configuration not stated),-,24.3,-,-,-
C#CCNC(=O)C[C@H]1C[C@@]2(C(=O)OC)C(=C[C@H](C3CCCC3)O[C@@H]2C)N(Cc2ccccc2)C1=O,.,.,-,-,.
O=C(C[C@@H]1CC[C@@H]2[C@H](COC[C@H](O)CN2C(=O)Nc2ccc(F)cc2)O1)NCCc1ccncc1,-,-,-,-,-
O=C(Nc1nc(-c2cccs2)cs1)c1ccc(Cl)cc1,-,-,-,-,-
O=C(Nc1ccccc1)c1cc(C2CCCCN2S(=O)(=O)Cc2cccc(C(F)(F)F)c2)on1 (configuration not stated),-,-,-,-,-
O=c1[nH]c(C2CCN(S(=O)(=O)c3ccc4c(c3)OCCO4)CC2)nc2c1nnn2Cc1ccccc1,-,-,-,-,90
O=C(COC(=O)c1ccccc1-c1ccccc1[N+](=O)[O-])c1ccccc1,-,-,56.0,-,-
O=C(NC1CC2CCCC(C1)N2C(=O)NCc1ccccc1)C1CC1 (configuration not stated),-,-,-,-,32
CN1CCN(C(c2ccccc2)c2ccccc2)CC1,-,-,-,-,56.8
Clc1nccc(NCc2ccccc2)n1,-,-,-,-,-
SMILES,M4 ag,CHRM4 PAM,TAAR1 antag,TAAR1 ag,CHRM4 antagonist
O=C1NCCOC(=O)[C@H](Cc2ccc(F)cc2)CC/C=C/C[C@H]1CC(=O)N(CCO)Cc1ccccc1,-,-,-,-,-
C[C@H](CO)N1C[C@H](C)[C@@H](CN(C)C(=O)NC2CCCCC2)Oc2ccc(NC(=O)Cc3ccccc3)cc2C1=O,-,-,-,-,-
Fc1ccccc1CNc1nc(NCC2CC2)nc2ccsc12,-,-,-,38,-
CCCCCCCCN1C(=O)[C@@H](CC(=O)NCc2cccs2)C[C@@]2(C(=O)OC)C1=C[C@H](C1CCCC1)O[C@@H]2C,.,.,-,-,.
CCCOc1ccc(Br)cc1/C=N/NC(=O)c1cc(OC)c(OC)c(OC)c1,-,28,-,-,-
Cc1ccccc1-n1sc2cc(F)ccc2c1=O,-,-,-,44.0,-
O=[N+]([O-])c1ccc(S(=O)(=O)CC2CSc3nc4ccccc4n32)cc1 (configuration not stated),-,33,-,-,-
Cn1cccc1C(=O)OCC(=O)N1CC(=O)Nc2ccccc21,-,-,-,-,-
Cc1ncsc1CCOC(=O)c1ccccc1,-,-,-,-,-
Cc1ccc(C(=O)OCC(=O)c2c[nH]c3ccccc23)cc1,-,-,-,-,-
CN1CCN(CCCNC(=O)c2ccc(/C=C3/Sc4ccccc4N(Cc4cccc(Cl)c4)C3=O)cc2)CC1,-,-,56.6,-,-
Cc1ccc(C(=O)Nc2ccc(Oc3cccc(C(F)(F)F)c3)nc2)cc1,-,-,-,40,-
COC(=O)[C@H](Cc1ccccc1)NC(=O)Cn1cnc(C(=O)Nc2ccc(C)c(C)c2)n1,-,-,-,-,-
CCOC(=O)C1CCCN(C(=O)COc2ccccc2O)C1 (configuration not stated),-,-,-,43.2,-
Cc1nc(NC(=O)/C=C/c2ccco2)sc1C,-,-,-,-,-
Cc1cccc(C)c1NC(=O)C1c2ccccc2OCC(=O)N1CCc1ccccc1 (configuration not stated),-,-,-,-,-
O=c1[nH]c2ccc(Cl)cc2c(-c2ccccc2)c1SC(=S)N1CCCCC1,-,-,-,-,-
CCCCS(=O)(=O)N1CCCc2nc(-c3ccc(Br)cc3)ccc21,.,.,-,-,.
Cc1ccccc1S(=O)(=O)NC(=O)C1(C)CCN1C(=O)C/C=C/c1ccccc1 (configuration not stated),-,-,-,-,85.0
CCC(C)N(CCNC(=O)CC1Oc2ccccc2NC1=O)C1CCCCC1 (configuration not stated),-,-,-,-,44.8
CN1C(=O)[C@H]2[C@@H](/C=C/c3ccccc3)N3C(=O)CN(Cc4ccccn4)C(=O)[C@@]3(Cc3ccccc3)[C@H]2C1=O,-,-,-,-,-
O=C(Nc1ccc2c(c1)OCCO2)c1ccc(Br)c(S(=O)(=O)N2CCOCC2)c1,-,-,54,-,-
Fc1ccc(F)c(NC(=S)NCCc2ccccc2)c1,-,-,-,-,-
O=c1[nH]c(C2CCCN(S(=O)(=O)c3ccccc3)C2)nc2c1nnn2Cc1ccc2c(c1)OCCO2 (configuration not stated),-,-,-,-,-
CS(=O)(=O)Nc1ccc(C(=O)N2CCCCC2)cc1,-,23,-,-,-
